Results published in ChEMBL document CHEMBL1153310, “New prostaglandin derivative for glaucoma treatment” (Bioorg Med Chem Lett, 2009).

How the values were obtained:
Oryctolagus cuniculus [1] = experiment: Increase in glutathione levels in aqueous humor of carbomer-induced glaucomatous pigmented rabbit at 0.005%, topical administration continuously for 5 days by fluorimetry; format: functional, Aqueous humor of eyeball
Procedure, shortened: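 Carbomer-glaucomatous rabbits given daily topical 0.005% instillation for 5 days. Aqueous humour centrifuged at 100.000g, 4 °C for 30 min. Supernatant diluted in phosphate-EDTA buffer and reacted with o-phthaldialdehyde (1 mg/ml) for 15 min at room temperature. Fluorescence read at ex 350/em 420 nm against a GSH standard curve, in pmol/ml.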

Oryctolagus cuniculus [2] = experiment: Effect on intraocular pressure in carbomer-induced glaucoma in New Zealand albino rabbit assessed as AUC at 0.005%, topical administration measured after 4 hrs; format: functional, organism-based; parameters: time < 4 hr; conditions: Eye
Procedure, shortened: (§1)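 Glaucoma induced by carbomer injection into the anterior chamber; IOP checked every 30 min over the first 3 h, then at least three times daily until stabilized at high levels. Drug instilled topically, once (single-dose) or daily for 5 days (repeated). IOP measured by Tono-Pen tonometer; single-dose readings at 30, 60, 120 and 240 min; AUC in mm Hg h.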

Oryctolagus cuniculus [3] = experiment: Effect on intraocular pressure in carbomer-induced glaucoma in pigmented rabbit assessed as AUC at 0.005%, single topical administration measured over 4 hrs by tonometry; conditions: Eye
Oryctolagus cuniculus [4] = experiment: Increase in cGMP levels in aqueous humor of carbomer-induced glaucomatous pigmented rabbit at 0.005%, topical administration continuously for 5 days by radioimmunoassay; format: functional, Aqueous humor of eyeball
Procedure, shortened: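 Aqueous humour taken after 5 days of daily topical instillation at 0.005%. Samples treated with 10% trichloroacetic acid and centrifuged. TCA extracted with 0.5 M tri-n-octylamine in 1,1,2-trichloro-1,2,2-trifluoroethane. cGMP quantified by radioimmunoassay using labelled cGMP.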

Oryctolagus cuniculus [5] = experiment: Increase in glutathione levels in aqueous humor of normotensive pigmented rabbit at 0.005%, topical administration; format: functional, Aqueous humor of eyeball
Procedure, shortened: (§2)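 Normotensive rabbits given a single topical instillation at one of three dose levels. Aqueous humour centrifuged at 100.000g, 4 °C for 30 min. Supernatant diluted in phosphate-EDTA buffer and reacted with o-phthaldialdehyde (1 mg/ml) for 15 min at room temperature. Fluorescence read at ex 350/em 420 nm, calibrated with a GSH standard curve.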

Oryctolagus cuniculus [6] = experiment: Effect on intraocular pressure in carbomer-induced glaucoma in pigmented rabbit assessed as AUC at 0.005%, topical administration continuously for 5 days; format: functional, organism-based; conditions: Eye; procedure, shortened: as §1
Oryctolagus cuniculus [7] = experiment: Reduction in intraocular pressure in carbomer-induced glaucoma in pigmented rabbit at 0.005%, single topical administration measured over 4 hrs relative to latanoprost; parameters: scale not given: the % may be the effect or the level left
Oryctolagus cuniculus [8] = experiment: Increase in glutathione levels in aqueous humor of normotensive pigmented rabbit at 0.008%, topical administration; format: functional, Aqueous humor of eyeball; procedure, shortened: as §2
Oryctolagus cuniculus [9] = species: Oryctolagus cuniculus; experiment: Toxicity in New Zealand albino rabbit assessed as tolerability at 0.008% by Draize test; format: organism-based; conditions: in vivo
Procedure, shortened: (§3)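 Ocular tolerability scored by Draize test in New Zealand albino rabbits at three concentrations, compared with placebo.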

Oryctolagus cuniculus [10] = experiment: Increase in glutathione levels in aqueous humor of normotensive pigmented rabbit at 0.01%, topical administration; format: functional, Aqueous humor of eyeball; procedure, shortened: as §2
Oryctolagus cuniculus [11] = species: Oryctolagus cuniculus; experiment: Toxicity in New Zealand albino rabbit assessed as tolerability at 0.01% by Draize test; format: organism-based; conditions: in vivo; procedure, shortened: as §3
Oryctolagus cuniculus [12] = experiment: Reduction in intraocular pressure in carbomer-induced glaucoma in pigmented rabbit at 0.005%, topical administration continuously for 5 days relative to latanoprost; format: functional, Eye; parameters: scale not given: the % may be the effect or the level left; procedure, shortened: as §1
Oryctolagus cuniculus [13] = species: Oryctolagus cuniculus; experiment: Toxicity in New Zealand albino rabbit assessed as tolerability at 0.005% by Draize test; format: organism-based; conditions: in vivo; procedure, shortened: as §3
Oryctolagus cuniculus [14] = experiment: Reduction in intraocular pressure in carbomer-induced glaucoma in pigmented rabbit at 0.005%, topical administration for 1 day; format: functional, Eye; procedure, shortened: as §1
Oryctolagus cuniculus [15] = experiment: Reduction in intraocular pressure in carbomer-induced glaucoma in albino rabbit at 0.005%, topical administration measured after 240 mins; format: functional, Eye; procedure, shortened: as §1
Oryctolagus cuniculus [16] = experiment: Reduction in intraocular pressure in carbomer-induced glaucoma in albino rabbit at 0.005%, topical administration measured after 60 mins; format: functional, Eye; procedure, shortened: as §1
Oryctolagus cuniculus [17] = experiment: Reduction in intraocular pressure in carbomer-induced glaucoma in pigmented rabbit at 0.005%, topical administration measured after 60 mins; format: functional, Eye; procedure, shortened: as §1
Oryctolagus cuniculus [18] = experiment: Reduction in intraocular pressure in carbomer-induced glaucoma in pigmented rabbit at 0.005%, topical administration continuously for 3 days; format: functional, Eye; procedure, shortened: as §1
Oryctolagus cuniculus [19] = experiment: Reduction in intraocular pressure in carbomer-induced glaucoma in pigmented rabbit at 0.005%, topical administration measured after 240 mins; format: functional, Eye; procedure, shortened: as §1
Oryctolagus cuniculus [20] = experiment: Reduction in intraocular pressure in carbomer-induced glaucoma in albino rabbit at 0.005%, topical administration measured after 120 mins; format: functional, Eye; procedure, shortened: as §1
Oryctolagus cuniculus [21] = experiment: Reduction in intraocular pressure in carbomer-induced glaucoma in pigmented rabbit at 0.005%, topical administration measured after 30 mins; format: functional, Eye; procedure, shortened: as §1
Oryctolagus cuniculus [22] = experiment: Reduction in intraocular pressure in carbomer-induced glaucoma in pigmented rabbit at 0.005%, topical administration continuously for 5 days; format: functional, Eye; procedure, shortened: as §1
Oryctolagus cuniculus [23] = experiment: Reduction in intraocular pressure in carbomer-induced glaucoma in pigmented rabbit at 0.005%, topical administration measured after 120 mins; format: functional, Eye; procedure, shortened: as §1
Oryctolagus cuniculus [24] = experiment: Reduction in intraocular pressure in carbomer-induced glaucoma in pigmented rabbit at 0.005%, topical administration continuously for 4 days; format: functional, Eye; procedure, shortened: as §1
Oryctolagus cuniculus [25] = experiment: Reduction in intraocular pressure in carbomer-induced glaucoma in albino rabbit at 0.005%, topical administration measured after 30 mins; format: functional, Eye; procedure, shortened: as §1
Oryctolagus cuniculus [26] = experiment: Reduction in intraocular pressure in carbomer-induced glaucoma in albino rabbit at 0.005%, topical administration continuously measured after […]; format: functional, Eye; procedure, shortened: as §1
Oryctolagus cuniculus [27] = experiment: Reduction in intraocular pressure in carbomer-induced glaucoma in pigmented rabbit at 0.005%, topical administration continuously for 2 days; format: functional, Eye; procedure, shortened: as §1

Work on `CC(C)OC(=O)CCC/C=C\C[C@@H]1[C@@H](CC[C@@H](O)CCc2ccccc2)[C@H](O)C[C@@H]1O` [LATANOPROST] yielded an Activity (Oryctolagus cuniculus [1]) of 36.44 pmol/mL, an AUC (Oryctolagus cuniculus [2]) of 119 mmHg.hr and an AUC (Oryctolagus cuniculus [3]) of 109 mmHg.hr. The Activity (Oryctolagus cuniculus [4]) was 71.8 fmol/mL, the Activity (Oryctolagus cuniculus [5]) was 38.7 pmol/mL and the AUC (Oryctolagus cuniculus [6]) was 2660 mmHg.hr.

`O=C(CCC/C=C\C[C@@H]1[C@@H](CC[C@@H](O)CCc2ccccc2)[C@H](O)C[C@@H]1O)Oc1ccc(-c2cc(=S)ss2)cc1` was tested, and the Activity (Oryctolagus cuniculus [1]) was 65.27 pmol/mL, the Activity (Oryctolagus cuniculus [7]) was 30.8% and the Activity (Oryctolagus cuniculus [8]) was 69.83 pmol/mL. For the same molecule, the Activity (Oryctolagus cuniculus [9]) was “Non-toxic”, the AUC (Oryctolagus cuniculus [2]) was 106 mmHg.hr and the Activity (Oryctolagus cuniculus [10]) was 82.89 pmol/mL. For the same molecule, the Activity (Oryctolagus cuniculus [11]) was “Non-toxic”, the Activity (Oryctolagus cuniculus [12]) was 27% and the AUC (Oryctolagus cuniculus [3]) was 75.2 mmHg.hr. For the same molecule, the Activity (Oryctolagus cuniculus [4]) was 118 fmol/mL, the Activity (Oryctolagus cuniculus [13]) was “Non-toxic” and the Activity (Oryctolagus cuniculus [5]) was 60.04 pmol/mL. For the same molecule, the AUC (Oryctolagus cuniculus [6]) was 2090 mmHg.hr.

With `Oc1ccc(-c2cc(=S)ss2)cc1` the Activity (Oryctolagus cuniculus [1]) was 60.4 pmol/mL, the Activity (Oryctolagus cuniculus [14]) was 26.7 mmHg and the Activity (Oryctolagus cuniculus [15]) was 25.2 mmHg. For the same molecule, the Activity (Oryctolagus cuniculus [16]) was 28 mmHg, the Activity (Oryctolagus cuniculus [17]) was 29 mmHg and the Activity (Oryctolagus cuniculus [18]) was 23 mmHg. For the same molecule, the Activity (Oryctolagus cuniculus [19]) was 23.5 mmHg, the Activity (Oryctolagus cuniculus [20]) was 26.2 mmHg and the Activity (Oryctolagus cuniculus [21]) was 30 mmHg. For the same molecule, the Activity (Oryctolagus cuniculus [22]) was 22 mmHg, the Activity (Oryctolagus cuniculus [4]) was 122 fmol/mL and the Activity (Oryctolagus cuniculus [23]) was 26 mmHg. It also gave an Activity (Oryctolagus cuniculus [24]) of 22.2 mmHg, an Activity (Oryctolagus cuniculus [5]) of 58.3 pmol/mL and an Activity (Oryctolagus cuniculus [25]) of 29.5 mmHg. The Activity (Oryctolagus cuniculus [26]) was 25 mmHg and the Activity (Oryctolagus cuniculus [27]) was 26 mmHg.
